Reference: ChEMBL document CHEMBL1124491, “Folate analogues. 31. Synthesis of the reduced derivatives of 11-deazahomofolic acid, 10-methyl-11-deazahomofolic acid, and their evaluation as inhibitors of glycinamide ribonucleotide formyltransferase” (J Med Chem, 1989)

Columns and labels:
[1] = tested on: Lacticaseibacillus casei; assay: Inhibition of the growth of Lactobacillus casei; assay type: functional, organism-based
In short: (§1)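 Bacterial growth inhibition with folate at 1 ng/mL in the medium. Reported as IC50.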

[2] = tested on: Enterococcus faecium; assay: Inhibition of the growth of Streptococcus faecium; assay type: functional, organism-based; in short: as §1
[3] = molecular target: T1, Trifunctional purine biosynthetic protein adenosine-3 (Homo sapiens, UniProt P22102); assay: Inhibition of the GAR transformylase in MOLT-4 human leukemia cells
T1 sequence (P22102 whole entry): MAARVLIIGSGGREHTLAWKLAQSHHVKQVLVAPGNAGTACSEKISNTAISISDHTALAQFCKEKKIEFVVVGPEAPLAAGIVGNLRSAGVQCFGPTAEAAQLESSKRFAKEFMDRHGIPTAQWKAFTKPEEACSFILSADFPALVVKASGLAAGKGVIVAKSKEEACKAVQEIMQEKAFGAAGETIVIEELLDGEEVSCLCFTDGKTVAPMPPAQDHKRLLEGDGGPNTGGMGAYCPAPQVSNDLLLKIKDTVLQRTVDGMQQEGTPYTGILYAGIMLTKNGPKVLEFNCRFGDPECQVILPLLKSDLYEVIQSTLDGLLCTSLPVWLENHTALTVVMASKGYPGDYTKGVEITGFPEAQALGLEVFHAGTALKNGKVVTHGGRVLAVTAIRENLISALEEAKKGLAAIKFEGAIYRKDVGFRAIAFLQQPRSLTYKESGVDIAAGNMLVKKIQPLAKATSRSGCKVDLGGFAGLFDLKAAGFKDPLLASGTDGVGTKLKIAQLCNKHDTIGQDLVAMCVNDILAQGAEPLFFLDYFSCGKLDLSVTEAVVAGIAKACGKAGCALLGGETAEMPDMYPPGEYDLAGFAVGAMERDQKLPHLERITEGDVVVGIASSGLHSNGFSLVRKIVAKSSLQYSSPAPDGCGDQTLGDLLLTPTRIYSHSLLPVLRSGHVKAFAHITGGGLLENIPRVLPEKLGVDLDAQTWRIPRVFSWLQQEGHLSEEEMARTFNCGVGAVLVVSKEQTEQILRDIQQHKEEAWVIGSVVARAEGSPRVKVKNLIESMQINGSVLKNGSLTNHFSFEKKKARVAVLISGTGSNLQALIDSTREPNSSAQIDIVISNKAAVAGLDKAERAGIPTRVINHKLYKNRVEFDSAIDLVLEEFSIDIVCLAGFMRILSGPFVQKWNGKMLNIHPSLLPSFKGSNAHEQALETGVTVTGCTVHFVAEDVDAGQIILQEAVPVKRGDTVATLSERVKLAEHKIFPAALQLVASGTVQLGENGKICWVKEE

[4] = molecular target: T2, Trifunctional purine biosynthetic protein adenosine-3 (Mus musculus, UniProt Q64737); assay: Inhibition of the GAR transformylase in L1210
T2 sequence (Q64737 whole entry): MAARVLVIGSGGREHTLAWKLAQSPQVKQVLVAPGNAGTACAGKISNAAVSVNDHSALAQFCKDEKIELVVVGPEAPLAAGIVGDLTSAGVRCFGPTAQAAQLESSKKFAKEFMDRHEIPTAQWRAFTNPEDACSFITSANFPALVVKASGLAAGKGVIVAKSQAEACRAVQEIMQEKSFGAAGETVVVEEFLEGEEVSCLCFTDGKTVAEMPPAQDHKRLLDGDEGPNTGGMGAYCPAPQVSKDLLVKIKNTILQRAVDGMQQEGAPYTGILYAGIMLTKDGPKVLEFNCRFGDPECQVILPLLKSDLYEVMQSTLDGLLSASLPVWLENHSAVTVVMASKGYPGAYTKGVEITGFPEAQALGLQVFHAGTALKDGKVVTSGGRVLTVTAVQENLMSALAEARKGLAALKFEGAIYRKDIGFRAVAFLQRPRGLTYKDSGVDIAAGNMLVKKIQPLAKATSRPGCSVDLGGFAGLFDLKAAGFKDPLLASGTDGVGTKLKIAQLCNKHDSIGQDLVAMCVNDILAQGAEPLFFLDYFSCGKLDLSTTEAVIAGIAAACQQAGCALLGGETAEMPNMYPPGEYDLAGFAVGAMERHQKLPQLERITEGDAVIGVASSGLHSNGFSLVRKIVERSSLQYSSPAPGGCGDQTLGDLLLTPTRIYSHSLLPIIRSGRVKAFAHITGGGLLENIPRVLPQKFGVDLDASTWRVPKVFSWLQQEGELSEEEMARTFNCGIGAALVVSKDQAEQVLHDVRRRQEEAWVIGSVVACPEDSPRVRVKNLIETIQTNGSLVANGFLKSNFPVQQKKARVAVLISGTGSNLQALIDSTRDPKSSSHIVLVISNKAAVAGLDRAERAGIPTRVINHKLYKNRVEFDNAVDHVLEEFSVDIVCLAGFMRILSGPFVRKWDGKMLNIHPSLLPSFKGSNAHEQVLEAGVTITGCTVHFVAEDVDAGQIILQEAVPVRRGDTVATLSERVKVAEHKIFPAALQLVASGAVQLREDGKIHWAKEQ

[5] = tested on: MCF7; assay: Inhibition of the growth of MCF-7 human breast adenocarcinoma cells; assay type: functional, cell-based
In short: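 MCF-7 cells grown as monolayers in RPMI 1640 with 10% dialyzed heat-inactivated fetal calf serum. 10 nM calcium leucovorin replaced folic acid as the folate source. Cells were seeded at 7.5 × 10⁴ cells/mL. The result is reported as IC50.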

[6] = tested on: MOLT-4; assay: Inhibition of the growth of MOLT-4 human leukemia cells; assay type: functional, cell-based
In short: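 MOLT-4 cells grown in suspension in RPMI 1640 with 10% dialyzed fetal calf serum. 10 nM calcium leucovorin replaced folic acid as the folate source. The result is reported as IC50.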

[7] = molecular target: T2, Trifunctional purine biosynthetic protein adenosine-3; assay: Inhibition of the GAR formyl transferase in L1210
In short: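 GAR formyltransferase activity in L1210 cell extract, run at 30 °C in 50 mM Tris-HCl, pH 7.5. Substrates were (6R)-10-formyltetrahydrofolate at 60 μM and glycylamide ribonucleotide at 0.24 mM. The result is reported as IC50.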

Compound | IC50 [1] [nM] | IC50 [2] [nM] | IC50 [3] [nM] | IC50 [4] [nM] | IC50 [5] [nM] | IC50 [6] [nM] | IC50 [7] [nM]
CC(CC1=Nc2c(O)nc(N)nc2NC1)Cc1ccc(C(=O)NC(CCC(=O)O)C(=O)O)cc1 (stereo not drawn) | 1700 | 40 |  |  |  |  | 
CC(Cc1ccc(C(=O)NC(CCC(=O)O)C(=O)O)cc1)CC1CNc2nc(N)nc(O)c2N1 (stereo not drawn) | 3800 | 128 |  |  |  |  | 
CC(Cc1ccc(C(=O)NC(CCC(=O)O)C(=O)O)cc1)Cc1cnc2nc(N)nc(O)c2n1 (stereo not drawn) | 4000 | 250 |  |  |  |  | 
Nc1nc2c(c(=O)[nH]1)NC(CCCc1ccc(C(=O)NC(CCC(=O)O)C(=O)O)cc1)CN2 (stereo not drawn) | 540 | 30 | 0.014 | 0.018 | 4500 | 3400 | 
Nc1nc(O)c2nc(CCCc3ccc(C(=O)NC(CCC(=O)O)C(=O)O)cc3)cnc2n1 (stereo not drawn) | 2200 | 120 |  |  |  |  | > 2500
CN(Cc1cnc2nc(N)nc(N)c2n1)c1ccc(C(=O)N[C@@H](CCC(=O)O)C(=O)O)cc1 [METHOTREXATE] | 0.02 | 0.9 |  |  |  |  | 
Nc1nc(O)c2c(n1)NC[C@H](CCNc1ccc(C(=O)NC(CCC(=O)O)C(=O)O)cc1)N2 (stereo partly drawn) [TETRAHYDROHOMOFOLATE] |  |  |  | > 0.02 |  |  | 
